According to ChEMBL document CHEMBL2169884, “Novel inhibitors of heat shock protein Hsp70-mediated luciferase refolding that bind to DnaJ” (Bioorg Med Chem, 2012):
Calls of active or inactive are those of the source. The rule behind the calls is not given here.

Key:
[1] = Inhibition of human HSP70/DnaJ-mediated luciferase refolding after 10 mins by liquid scintillation counting
Summary of the method: (§1)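 Luciferase (0.5 mg/mL) denatured in 6 M guanidine HCl in buffer A (25 mM Hepes pH 7.4, 50 mM potassium acetate, 5 mM DTT), 60 min at RT, then diluted 1:20. Refolding mixture: 0.5 µM Hsp70, 60 nM DnaJ, 125 ng denatured luciferase with compound in buffer containing 0.1 mM ATP, creatine phosphate and creatine phosphokinase. Incubated 1 h; DnaJ, luciferase or ATP varied in mechanism runs. Aliquots read by luciferin luminescence after 10 min. IC50 is the geometric mean of ≥3 determinations.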

[2] = Effect on luciferase activity up to 300 uM
HeLa = assay: Induction of Hsp70 in human HeLa cells at 10 uM after overnight incubation by solid state immuno assay relative to 17-AAG; format: functional
Summary of the method: (§2)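 HeLa or A172 cells treated overnight with compound; Hsp70 levels measured by solid-state immunoassay, with stimulation expressed relative to 1 µM 17-AAG as positive control.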

A 172 = assay: Induction of Hsp70 in human A172 cells at 10 uM after overnight incubation by solid state immuno assay relative to 17-AAG; format: functional; summary of the method: as §2
[3] = Inhibition of luciferase refolding in rabbit reticulocyte lysate preincubated for 30 mins measured after 1 hr by liquid scintillation counting
Homo sapiens [4] = organism: Homo sapiens; assay: Inhibition of human HSP70/DnaJ-mediated luciferase refolding after 10 mins by liquid scintillation counting in presence of 0.1 to 10 µg/mL of denatured luciferase; summary of the method: as §1
Homo sapiens [5] = organism: Homo sapiens; assay: Inhibition of human HSP70/DnaJ-mediated luciferase refolding after 10 mins by liquid scintillation counting in presence of up to 10 mM of ATP; summary of the method: as §1
Homo sapiens [6] = organism: Homo sapiens; assay: Inhibition of human Hsp70-mediated ATPase activity at 10 uM
[7] = Binding affinity to DnaJ assessed as rightward shift in melting temperature at 10 to 30 uM by thermal denaturation assay
[8] = Binding affinity to DnaJ assessed as rightward shift in melting temperature by thermal denaturation assay
Homo sapiens [9] = organism: Homo sapiens; assay: Inhibition of DnaJ-mediated stimulation of human Hsp70 ATPase activity at 10 uM; settings: 0.1 to 3.2 uM, in the assay text read “at 0.1 to 3.2 uM” for “at 10 uM”
Summary of the method: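 Hsp70 (300 nM) incubated with 3.2 µM ATP and DnaJ (0.1–320 nM) at 37 °C for 5–40 min in pH 7.4 HEPES buffer with KCl, EGTA and MgCl2. Reactions stopped with EDTA stop buffer containing ADP tracer and antibody. ADP detected by Transcreener fluorescence (ex 580, em 620 nm).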

Homo sapiens [10] = organism: Homo sapiens; assay: Binding affinity to human Hsp70 assessed as rightward shift in melting temperature by thermal denaturation assay
Homo sapiens [11] = organism: Homo sapiens; assay: Binding affinity to human Hsp70 assessed as rightward shift in melting temperature at 3.2 to 32 uM by thermal denaturation assay
[12] = Binding affinity to DnaJ assessed as rightward shift in melting temperature at 3.2 to 32 uM by thermal denaturation assay

| IC50 [1] | Activity [2] | IC50 [3] | SMILES | Activity (HeLa) | Activity (A 172) | further results |
| --- | --- | --- | --- | --- | --- | --- |
| > 100 µM | inactive | 4 µM | Clc1ccc(Nc2nc(-c3cccs3)cs2)cc1 | <10% | <10% |  |
| 0.95 µM |  |  | COC(=O)c1cccc(NC(=O)COc2cc(Cl)ccc2Cl)c1 |  |  |  |
| 0.6 µM |  |  | CCCOC(=O)c1cccc(NC(=O)COc2ccccc2Cl)c1 |  |  |  |
| > 30 µM | inactive | 4.3 µM | CCCCCOC(=O)C1=C(C)NC2(O)c3ccccc3C(=O)C12O (centres undefined) | <10% | <10% |  |
| 0.62 µM | inactive | 0.81 µM | CCOC(=O)c1cccc(NC(=O)COc2ccccc2Cl)c1 | <10% | <10% |  |
| 0.13 µM |  |  | CCCCOC(=O)c1cccc(NC(=O)COc2ccc(Cl)cc2Cl)c1 |  |  | inhibition (Homo sapiens [4]): inactive; inhibition (Homo sapiens [5]): Active; inhibition (Homo sapiens [6]): inactive; Tm(app) [7]: 2 °C; Activity [8]: Dose-dependent effect; inhibition (Homo sapiens [9]): Active; Activity (Homo sapiens [10]): inactive |
| 22 µM | inactive | 1.1 µM | c1ccc(Nc2nc(-c3cccs3)cs2)cc1 | <10% | <10% |  |
| > 32 µM |  |  | CCOC(=O)c1cccc(NC(=O)COc2ccc(Cl)cc2)c1 |  |  |  |
| > 100 µM | inactive | 8.8 µM | Clc1ccccc1C1Oc2ccccc2-c2cc(-c3ccco3)nn21 (centres undefined) | <10% | <10% |  |
| > 32 µM |  |  | COC(=O)c1cccc(NC(=O)COc2ccc(Cl)cc2Cl)c1 |  |  | Activity (Homo sapiens [11]): inactive; Activity [12]: inactive |
